# Published values collected from several papers.
# Compare with care: the assays were run in different laboratories.
# SIRT6: NAD-dependent protein deacylase sirtuin-6 (SIRT6, Homo sapiens, UniProt Q8N6T7)
# HTR7: 5-hydroxytryptamine receptor 7 (HTR7, Homo sapiens, UniProt P34969)
# CDK2: Cyclin-dependent kinase 2 (CDK2, Homo sapiens, UniProt P24941)
# PKM: Pyruvate kinase PKM (PKM, Homo sapiens, UniProt P14618)
# STAT3: Signal transducer and activator of transcription 3 (STAT3, Homo sapiens, UniProt P40763)
# OR5K1: OR5K1 (Homo sapiens, UniProt Q8NHB7)
# HTR6: 5-hydroxytryptamine receptor 6 (HTR6, Homo sapiens, UniProt P50406)
SMILES,target,assay,setting,quantity,result
NC(=O)c1ccc(C(=O)NOCc2ccc(Nc3ccccc3)cc2)cc1,SIRT6,"enzyme activity, inhibitor, fluorescence",,IC50,2.61 µM
CN1CCN(C2=Nc3ccccc3Oc3ccc(Cl)cc32)CC1,HTR7,"ligand displacement, radioligand",cell membranes,Ki,0.258 µM
CC(=O)N=S(=O)(O)c1ccc(N/C=C2\C(=O)Nc3ccc4ncsc4c32)cc1,CDK2,binding,,Kd,0.526 µM
Nc1nc2c(ncn2[C@@H]2O[C@H](COP(=O)(O)OP(=O)(O)O)[C@@H](OP(=O)(O)OP(=O)(O)O)[C@H]2O)c(=O)[nH]1,"Xanthine-guanine phosphoribosyltransferase (Escherichia coli, UniProt P0A9M5)","binding, ITC",,Kd,3.2 µM
Cc1cc(NS(=O)(=O)c2ccc3c(c2)CCC(=O)N3)ccc1Cl,PKM,"enzyme activity, activator",,AC50,0.56 µM
Cc1cc(C)c(S(=O)(=O)N(C)CC(=O)N(Cc2ccc3ccccc3c2)c2ccc(C(=O)O)c(O)c2)c(C)c1,STAT3,"ligand displacement, FP",,Ki,27.7 µM
Cc1cccc(CONC(=O)c2ccc(C(N)=O)cc2)c1,SIRT6,"enzyme activity, inhibitor, fluorescence",,IC50,3.94 µM
Cc1cnc(-c2ccc(-c3ccc(NC(=O)Nc4c(F)cc(F)cc4F)cc3F)c3c2C(=O)NC3)[nH]1,"Mitogen-activated protein kinase kinase kinase kinase 1 (MAP4K1, Homo sapiens, UniProt Q92918)","binding, competition with immobilised ligand",,Kd,0.0072 µM
NC(=O)c1ccc(C(=O)NOCc2ccc(-n3cccn3)cc2)cc1,SIRT6,"enzyme activity, inhibitor, fluorescence",,IC50,2.23 µM
Cc1cnc(C)cn1,OR5K1,"cAMP, agonist",,EC50,> 1500 µM
Cc1nc2n(c(=O)c1CCN1CCC(c3noc4cc(F)ccc34)CC1)CCCC2O (stereo not shown),HTR7,"ligand displacement, radioligand",cell membranes,Ki,0.01 µM
CNc1cc2c(cc1S(=O)(=O)Nc1ccc(C)c(C)c1)CCC(=O)N2,PKM,"enzyme activity, activator",,AC50,0.44 µM
CC1=C(/C=C/C2=CCC[C@@]3(C)[C@H]2CC[C@@H]3[C@@](C)(O)CCCC(C)C)C[C@@H](O)CC1,"Oxysterols receptor LXR-beta (NR1H2, Homo sapiens, UniProt P55055)","coactivator recruitment, agonist, TR-FRET",,EC50,0.01 to 0.1 µM
CC(C)(C)c1ccc(CONC(=O)c2ccc(C(N)=O)cc2)cc1,SIRT6,"enzyme activity, inhibitor, fluorescence",,IC50,2.79 µM
CC(C)[C@@H](CC[C@@H](C)[C@H]1CC[C@H]2[C@@H]3[C@H](O)C[C@H]4C[C@@H](NCCCNCCCCNCCCN)CC[C@]4(C)[C@H]3CC[C@]12C)OS(=O)(=O)O,"Receptor-type tyrosine-protein phosphatase R (PTPRR, Homo sapiens, UniProt Q15256)","enzyme activity, inhibitor",,Ki,25 µM
N#Cc1ccc(CONC(=O)c2ccc(C(N)=O)cc2)cc1,SIRT6,"enzyme activity, inhibitor, fluorescence",,IC50,11.7 µM
Cc1cc2nc3c(=O)[nH]c(=O)nc-3n(C[C@H](O)[C@H](O)[C@H](O)COP(=O)(O)OP(=O)(O)OC[C@H]3O[C@@H](n4cnc5c(N)ncnc54)[C@H](O)[C@@H]3O)c2cc1C,"Nucleolysin TIAR (Homo sapiens, UniProt Q01085)",binding,lysate,Kd,0.011 µM
CCc1nc2cc(OCCCCN3CCC(c4cccc(Cl)c4Cl)CC3)ccc2s1,HTR6,"cell-free assay, radioligand",,Ki,0.96 µM
CN(C)CCC=C1c2ccccc2CCc2ccccc21,HTR7,"ligand displacement, radioligand",cell membranes,Ki,0.096 µM
Cc1ccc(NS(=O)(=O)c2cc3c(cc2Cl)NC(=O)CO3)cc1C,PKM,"enzyme activity, activator",,AC50,0.26 µM
Cc1nccnc1C,OR5K1,"cAMP, agonist",,EC50,> 1500 µM
CC[C@H](NC(=O)[C@H](CS(=O)(=O)CC1CC1)N[C@@H](c1ccc(F)cc1)C(F)(F)F)C(=O)C(=O)NC1CC1,"Cathepsin B (CTSB, Homo sapiens, UniProt P07858)","enzyme activity, inhibitor, fluorescence",with preincubation,Ki,0.00033 µM
CC(=O)N[C@H](C(=O)N[C@@H](CC(N)=O)C(=O)N[C@@H](CCCCN)C(=O)N[C@@H](C)C(=O)N[C@@H](CC(C)C)C(=O)N1CCC[C@H]1C(=O)N[C@@H](C)C(=O)N[C@@H](CC(C)C)C(=O)N1CCC[C@H]1C(=O)N[C@H](C(=O)N[C@@H](C)C(N)=O)C(C)C)C(C)C,"Tyrosine-protein kinase Fyn, SH3 (FYN, Homo sapiens, UniProt P06241)","binding, ITC",pH 7,Kd,70 µM
Cc1ccc(NS(=O)(=O)c2cc3c(cc2N2CCC(N(C)C)C2)NC(=O)CC3)cc1C (stereo not shown),PKM,"enzyme activity, activator",,AC50,> 20 µM
CCCCN1CCC(COC(=O)c2ccc(N)c(OCF)c2)CC1,HTR6,"cell-free assay, radioligand",,Ki,> 10 µM
COc1cnccn1,OR5K1,"cAMP, agonist",,EC50,> 1500 µM
O=C1CCc2cc(S(=O)(=O)Nc3ccc4c(c3)OCCO4)ccc2N1,PKM,"enzyme activity, activator",,AC50,11.1 µM
COc1ccc2c(Oc3ccc4c(C(=O)Nc5ccccc5N)cccc4c3)ccnc2c1,"Sodium channel protein type 5 subunit alpha (SCN5A, Homo sapiens, UniProt Q14524)","ion current, inhibitor",,IC50,> 10 µM
NC(=O)c1ccc(C(=O)NOCc2ccc(Sc3ccc(N)cc3)c(C(F)(F)F)c2)cc1,SIRT6,"enzyme activity, inhibitor, fluorescence",,IC50,1.8 µM
Cc1ccc(NS(=O)(=O)c2cc3c(cc2NC(C)CO)NC(=O)CC3)cc1C (stereo not shown),PKM,"enzyme activity, activator",,AC50,0.23 µM
O=C1c2ccccc2CCN1CCCCN1CCN(c2cccc(Cl)c2Cl)CC1,HTR6,"ligand displacement, radioligand",,Ki,0.544 µM
c1cnc2cc3c(cc2n1)[C@@H]1CNC[C@H]3C1,"Neuronal acetylcholine receptor subunit alpha-4/beta-2 (Mus musculus, UniProt O70174+Q9ERK7)","ligand displacement, radioligand",cell membranes,Ki,0.00299 µM
COc1cccc(Sc2ccc(CONC(=O)c3ccc(C(N)=O)cc3)cc2C(F)(F)F)c1,SIRT6,"enzyme activity, inhibitor, fluorescence",,IC50,1.12 µM
CC(C)c1nc2cc(OCCCCN3CCN(c4cccc5c4OCCO5)CC3)ccc2s1,HTR6,"cell-free assay, radioligand",,Ki,2.3 µM
Cc1cnc(C)c(C)n1,"OR5K1 (Homo sapiens, UniProt Q8NHB7, F62L)","cAMP, agonist",,EC50,376 µM
Cc1ccc(NS(=O)(=O)c2cc3c(cc2NC(C)C)NC(=O)CC3)cc1C,PKM,"enzyme activity, activator",,AC50,0.57 µM
CC(N)c1ccc(C(=O)NOCc2ccc(C(F)(F)F)cc2)cc1 (stereo not shown),SIRT6,"enzyme activity, inhibitor, fluorescence",,IC50,2.64 µM
O=C(Nc1cc(C2CCCCC2)[nH]n1)c1ccc(Br)cc1,CDK2,binding,,Kd,> 100 µM
C[C@@H](CO)Nc1cc2c(cc1S(=O)(=O)Nc1ccc(F)c(Cl)c1)CCC(=O)N2,PKM,"enzyme activity, activator",,AC50,0.13 µM
CN(CC(=O)N(Cc1cc(C(C)(C)C)cc(C(C)(C)C)c1)c1ccc(C(=O)O)c(O)c1)S(=O)(=O)c1c(F)c(F)c(F)c(F)c1F,STAT3,"ligand displacement, FP",,Ki,37.5 µM
